Measured values taken from ChEMBL document CHEMBL1126560, “Endothelin-1 analogues substituted at both position 18 and 19: highly potent endothelin antagonists with no selectivity for either receptor subtype ETA or ETB” (J Med Chem, 1993).

Tests used:
[1] = target: T1, Endothelin-1 receptor (Sus scrofa) (UniProt Q29010); test: Endothelin A receptor agonist activity as maximum vasoconstriction in porcine coronary artery; assay type: functional, tissue-based
T1 sequence (whole entry): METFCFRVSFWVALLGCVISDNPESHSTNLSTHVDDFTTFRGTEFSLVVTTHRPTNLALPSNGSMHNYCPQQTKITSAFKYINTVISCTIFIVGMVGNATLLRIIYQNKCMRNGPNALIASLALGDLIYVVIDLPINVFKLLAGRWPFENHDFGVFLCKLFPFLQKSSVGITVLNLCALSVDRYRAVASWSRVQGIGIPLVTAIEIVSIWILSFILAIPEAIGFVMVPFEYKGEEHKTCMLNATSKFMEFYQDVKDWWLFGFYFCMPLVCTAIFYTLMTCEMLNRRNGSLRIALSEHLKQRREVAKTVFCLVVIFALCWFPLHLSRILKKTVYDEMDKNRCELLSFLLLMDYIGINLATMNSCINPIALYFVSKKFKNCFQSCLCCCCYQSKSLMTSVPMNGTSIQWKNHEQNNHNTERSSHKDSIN
In short: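 Porcine right coronary artery, endothelium-denuded helical strips in Krebs-Henseleit, 37 °C, isometric tension. Compound applied cumulatively, up to 1 μM. Maximal contraction expressed as % of 60 mM KCl-induced tension; n in parentheses.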

[2] = target: T2, Endothelin receptor type B (Bos taurus, UniProt P28088); test: Tested for the competitive binding versus [125I]- ET-1 determined in bovine cerebrum membrane for Endothelin B receptor; assay type: cell membranes
T2 sequence (P28088 whole entry): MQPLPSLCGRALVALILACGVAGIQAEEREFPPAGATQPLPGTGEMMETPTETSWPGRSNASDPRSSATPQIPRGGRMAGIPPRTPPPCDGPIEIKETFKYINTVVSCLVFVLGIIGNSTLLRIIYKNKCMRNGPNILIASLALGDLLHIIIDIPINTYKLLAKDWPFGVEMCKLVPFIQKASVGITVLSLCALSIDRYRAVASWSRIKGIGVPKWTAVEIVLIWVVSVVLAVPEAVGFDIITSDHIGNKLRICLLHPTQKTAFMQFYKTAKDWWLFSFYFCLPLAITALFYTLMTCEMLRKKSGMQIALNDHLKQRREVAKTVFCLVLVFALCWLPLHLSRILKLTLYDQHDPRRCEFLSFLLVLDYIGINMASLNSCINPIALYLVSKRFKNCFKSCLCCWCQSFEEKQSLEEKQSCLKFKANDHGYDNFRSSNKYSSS
In short: (§1)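 Membranes (porcine cardiac ventricle at 12 μg/mL for ETA; bovine cerebrum at 150 μg/mL for ETB) in pH 7.2 Tris/EGTA/Mg acetate/0.1% BSA buffer with protease inhibitors. Incubated with 100 pM [125I]ET-1 and varied compound for 1 h at 25 °C, then filtered and counted by gamma counter. IC50 given as mean ± SEM of ≥3 determinations.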

Endothelin-1 receptor = target: T3, Endothelin-1 receptor (Sus scrofa, UniProt Q29010); test: Tested for the competitive binding versus [125I]- ET-1 determined in porcine cardiac ventricular membrane for Endothelin A receptor; in short: as §1
T3 sequence (Q29010 whole entry): T1 sequence (whole entry)

Compound | Max vasoconstriction [1] | IC50 [2] [nM] | IC50 (Endothelin-1 receptor) [nM]
CC[C@H](C)[C@H](NC(=O)[C@@H](NC(=O)[C@@H](NC(=O)[C@H](CC(C)C)NC(=O)[C@H](Cc1c[nH]cn1)NC(=O)[C@@H]1CSSC[C@@H](N)C(=O)N[C@@H](CO)C(=O)N[C@@H]2CSSC[C@@H](NC(=O)[C@H](CCC(=O)O)NC(=O)[C@@H](CCCCN)NC(=O)[C@H](CC(=O)O)NC(=O)[C@@H](CCSC)NC(=O)[C@H](CC(C)C)NC(=O)[C@@H](CO)NC(=O)[C@H](CO)NC2=O)C(=O)N[C@@H](C(C)C)C(=O)N[C@H](Cc2ccc(O)cc2)C(=O)N[C@@H](Cc2ccccc2)C(=O)N1)[C@@H](C)O)C(C)C)C(=O)N[C@@H](Cc1c[nH]c2ccccc12)C(=O)O | 128 | – | –
CCC[C@H](NC(=O)[C@@H](NC(=O)[C@H](CC(C)C)NC(=O)[C@H](Cc1c[nH]cn1)NC(=O)[C@@H]1CSSC[C@@H](N)C(=O)N[C@@H](CO)C(=O)N[C@@H]2CSSC[C@@H](NC(=O)[C@H](CCC(=O)O)NC(=O)[C@@H](CCCCN)NC(=O)[C@H](CC(=O)O)NC(=O)[C@@H](CCSC)NC(=O)[C@H](CC(C)C)NC(=O)[C@@H](CO)NC(=O)[C@H](CO)NC2=O)C(=O)N[C@@H](C(C)C)C(=O)N[C@H](Cc2ccc(O)cc2)C(=O)N[C@@H](Cc2ccccc2)C(=O)N1)[C@@H](C)O)C(=O)N[C@H](C(=O)N[C@@H](Cc1c[nH]c2ccccc12)C(=O)O)[C@@H](C)CC | 112 | – | –
CC[C@H](C)[C@H](NC(=O)[C@@H](NC(=O)[C@H](CC(C)C)NC(=O)[C@H](Cc1c[nH]cn1)NC(=O)[C@@H]1CSSC[C@H](N)C(=O)N[C@@H](CO)C(=O)N[C@H]2CSSC[C@H](NC(=O)[C@H](CCC(=O)O)NC(=O)[C@H](CCCCN)NC(=O)[C@H](CC(=O)O)NC(=O)[C@H](CCSC)NC(=O)[C@H](CC(C)C)NC(=O)[C@H](CO)NC(=O)[C@H](CO)NC2=O)C(=O)N[C@@H](C(C)C)C(=O)N[C@@H](Cc2ccc(O)cc2)C(=O)N[C@@H](Cc2ccccc2)C(=O)N1)[C@@H](C)O)C(=O)N[C@H](C(=O)N[C@@H](Cc1c[nH]c2ccccc12)C(=O)O)[C@@H](C)CC | – | 0.33 | 0.19
CC[C@H](C)[C@H](NC(=O)[C@@H](NC(=O)[C@H](CC(C)C)NC(=O)[C@H](Cc1c[nH]cn1)NC(=O)[C@@H]1CSSC[C@@H](N)C(=O)N[C@@H](CO)C(=O)N[C@@H]2CSSC[C@@H](NC(=O)[C@H](CCC(=O)O)NC(=O)[C@@H](CCCCN)NC(=O)[C@H](CC(=O)O)NC(=O)[C@@H](CCSC)NC(=O)[C@H](CC(C)C)NC(=O)[C@@H](CO)NC(=O)[C@H](CO)NC2=O)C(=O)N[C@@H](C(C)C)C(=O)N[C@H](Cc2ccc(O)cc2)C(=O)N[C@@H](Cc2ccccc2)C(=O)N1)[C@@H](C)O)C(=O)N[C@H](C(=O)N[C@@H](Cc1c[nH]c2ccccc12)C(=O)O)[C@@H](C)CC | 76 | – | –
CC[C@H](C)[C@H](NC(=O)[C@H](CC(=O)O)NC(=O)[C@H](CC(C)C)NC(=O)[C@H](Cc1c[nH]cn1)NC(=O)[C@@H]1CSSC[C@@H](N)C(=O)N[C@H](CO)C(=O)N[C@H]2CSSC[C@@H](NC(=O)[C@H](CCC(=O)O)NC(=O)[C@H](CCCCN)NC(=O)[C@@H](CC(=O)O)NC(=O)[C@H](CCSC)NC(=O)[C@@H](CC(C)C)NC(=O)[C@H](CO)NC(=O)[C@@H](CO)NC2=O)C(=O)N[C@@H](C(C)C)C(=O)N[C@H](Cc2ccc(O)cc2)C(=O)N[C@@H](Cc2ccccc2)C(=O)N1)C(=O)N[C@H](C(=O)N[C@@H](Cc1c[nH]c2ccccc12)C(=O)O)[C@@H](C)CC | 120 | – | –
CC[C@H](C)[C@H](NC(=O)[C@H](CC(=O)O)NC(=O)[C@H](CC(C)C)NC(=O)[C@H](Cc1c[nH]cn1)NC(=O)[C@@H]1CSSC[C@@H](NC(=O)[C@H](CCC(=O)O)NC(=O)[C@@H](CCCCN)NC(=O)[C@H](CC(=O)O)NC(=O)[C@@H](CCSC)NC(=O)[C@H](CC(C)C)NC(=O)[C@@H](CO)NC(=O)[C@H](CO)NC(=O)[C@H]2CSSC[C@@H](N)C(=O)N[C@@H](CO)C(=O)N2)C(=O)N[C@@H](C(C)C)C(=O)N[C@H](Cc2ccc(O)cc2)C(=O)N[C@@H](Cc2ccccc2)C(=O)N1)C(=O)N[C@H](C(=O)N[C@@H](Cc1c[nH]c2ccccc12)C(=O)O)[C@@H](C)CC | > 80 | – | –
CC[C@H](C)[C@H](NC(=O)[C@H](CC(C)C)NC(=O)[C@H](CC(=O)O)NC(=O)[C@H](CC(C)C)NC(=O)[C@H](Cc1c[nH]cn1)NC(=O)[C@@H]1CSSC[C@H](N)C(=O)N[C@@H](CO)C(=O)N[C@H]2CSSC[C@H](NC(=O)[C@H](CCC(=O)O)NC(=O)[C@H](CCCCN)NC(=O)[C@H](CC(=O)O)NC(=O)[C@H](CCSC)NC(=O)[C@H](CC(C)C)NC(=O)[C@H](CO)NC(=O)[C@H](CO)NC2=O)C(=O)N[C@@H](C(C)C)C(=O)N[C@@H](Cc2ccc(O)cc2)C(=O)N[C@@H](Cc2ccccc2)C(=O)N1)C(=O)N[C@@H](Cc1c[nH]c2ccccc12)C(=O)O | – | 0.17 | 0.75
CC[C@H](C)[C@H](NC(=O)[C@H](CC(C)C)NC(=O)[C@H](CC(C)C)NC(=O)[C@H](Cc1c[nH]cn1)NC(=O)[C@@H]1CSSC[C@@H](N)C(=O)N[C@@H](CO)C(=O)N[C@@H]2CSSC[C@@H](NC(=O)[C@H](CCC(=O)O)NC(=O)[C@@H](CCCCN)NC(=O)[C@H](CC(=O)O)NC(=O)[C@@H](CCSC)NC(=O)[C@H](CC(C)C)NC(=O)[C@@H](CO)NC(=O)[C@H](CO)NC2=O)C(=O)N[C@@H](C(C)C)C(=O)N[C@H](Cc2ccc(O)cc2)C(=O)N[C@@H](Cc2ccccc2)C(=O)N1)C(=O)N[C@H](C(=O)N[C@@H](Cc1c[nH]c2ccccc12)C(=O)O)[C@@H](C)CC | 0 | – | –
CCC[C@H](NC(=O)[C@@H](NC(=O)[C@H](CC(C)C)NC(=O)[C@H](Cc1cnc[nH]1)NC(=O)[C@@H]1CSSC[C@H](N)C(=O)N[C@@H](CO)C(=O)N[C@H]2CSSC[C@H](NC(=O)[C@H](CCC(=O)O)NC(=O)[C@H](CCCCN)NC(=O)[C@H](CC(=O)O)NC(=O)[C@H](CCSC)NC(=O)[C@H](CC(C)C)NC(=O)[C@H](CO)NC(=O)[C@H](CO)NC2=O)C(=O)N[C@@H](C(C)C)C(=O)N[C@@H](Cc2ccc(O)cc2)C(=O)N[C@@H](Cc2ccccc2)C(=O)N1)[C@@H](C)O)C(=O)N[C@H](C(=O)N[C@@H](Cc1c[nH]c2ccccc12)C(=O)O)[C@@H](C)CC | – | – | 0.2
CC[C@H](C)[C@H](NC(=O)[C@H](CC(C)C)NC(=O)[C@H](CC(=O)O)NC(=O)[C@H](CC(C)C)NC(=O)[C@H](Cc1c[nH]cn1)NC(=O)[C@@H]1CSSC[C@@H](N)C(=O)N[C@@H](CO)C(=O)N[C@@H]2CSSC[C@@H](NC(=O)[C@H](CCC(=O)O)NC(=O)[C@@H](CCCCN)NC(=O)[C@H](CC(=O)O)NC(=O)[C@@H](CCSC)NC(=O)[C@H](CC(C)C)NC(=O)[C@@H](CO)NC(=O)[C@H](CO)NC2=O)C(=O)N[C@@H](C(C)C)C(=O)N[C@H](Cc2ccc(O)cc2)C(=O)N[C@@H](Cc2ccccc2)C(=O)N1)C(=O)N[C@@H](Cc1c[nH]c2ccccc12)C(=O)O | 73 | – | –
CC[C@H](C)[C@H](NC(=O)[C@@H](NC(=O)[C@@H](NC(=O)[C@H](CC(C)C)NC(=O)[C@H](Cc1c[nH]cn1)NC(=O)[C@@H]1CSSC[C@H](N)C(=O)N[C@@H](CO)C(=O)N[C@H]2CSSC[C@H](NC(=O)[C@H](CCC(=O)O)NC(=O)[C@H](CCCCN)NC(=O)[C@H](CC(=O)O)NC(=O)[C@H](CCSC)NC(=O)[C@H](CC(C)C)NC(=O)[C@H](CO)NC(=O)[C@H](CO)NC2=O)C(=O)N[C@@H](C(C)C)C(=O)N[C@@H](Cc2ccc(O)cc2)C(=O)N[C@@H](Cc2ccccc2)C(=O)N1)[C@@H](C)O)C(C)C)C(=O)N[C@@H](Cc1c[nH]c2ccccc12)C(=O)O | – | – | 0.18
CC[C@H](C)[C@H](NC(=O)[C@H](CC(C)(C)C)NC(=O)[C@@H](NC(=O)[C@H](CC(C)C)NC(=O)[C@H](Cc1c[nH]cn1)NC(=O)[C@@H]1CSSC[C@@H](N)C(=O)N[C@@H](CO)C(=O)N[C@@H]2CSSC[C@@H](NC(=O)[C@H](CCC(=O)O)NC(=O)[C@@H](CCCCN)NC(=O)[C@H](CC(=O)O)NC(=O)[C@@H](CCSC)NC(=O)[C@H](CC(C)C)NC(=O)[C@@H](CO)NC(=O)[C@H](CO)NC2=O)C(=O)N[C@@H](C(C)C)C(=O)N[C@H](Cc2ccc(O)cc2)C(=O)N[C@@H](Cc2ccccc2)C(=O)N1)[C@@H](C)O)C(=O)N[C@@H](Cc1c[nH]c2ccccc12)C(=O)O | 0 | – | –
